# PubChem BioAssay AID2247 (Johns Hopkins Ion Channel Center, 2010)
# Hit rate of the full screen: of about 300,000 compounds, about 1,200 (0.4%) were called active. This is one part of a sample in which actives are shown more often than they occur.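 Rule for the calls: active = B-score over 3 SD under the library average, no early fluorescence shift, positive overall ratio signal; inactive = the rest.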
# Biological target: Short transient receptor potential channel 4 (Mus musculus) (UniProt Q9QUQ5)
# Sequence (Q9QUQ5 whole entry, looked up): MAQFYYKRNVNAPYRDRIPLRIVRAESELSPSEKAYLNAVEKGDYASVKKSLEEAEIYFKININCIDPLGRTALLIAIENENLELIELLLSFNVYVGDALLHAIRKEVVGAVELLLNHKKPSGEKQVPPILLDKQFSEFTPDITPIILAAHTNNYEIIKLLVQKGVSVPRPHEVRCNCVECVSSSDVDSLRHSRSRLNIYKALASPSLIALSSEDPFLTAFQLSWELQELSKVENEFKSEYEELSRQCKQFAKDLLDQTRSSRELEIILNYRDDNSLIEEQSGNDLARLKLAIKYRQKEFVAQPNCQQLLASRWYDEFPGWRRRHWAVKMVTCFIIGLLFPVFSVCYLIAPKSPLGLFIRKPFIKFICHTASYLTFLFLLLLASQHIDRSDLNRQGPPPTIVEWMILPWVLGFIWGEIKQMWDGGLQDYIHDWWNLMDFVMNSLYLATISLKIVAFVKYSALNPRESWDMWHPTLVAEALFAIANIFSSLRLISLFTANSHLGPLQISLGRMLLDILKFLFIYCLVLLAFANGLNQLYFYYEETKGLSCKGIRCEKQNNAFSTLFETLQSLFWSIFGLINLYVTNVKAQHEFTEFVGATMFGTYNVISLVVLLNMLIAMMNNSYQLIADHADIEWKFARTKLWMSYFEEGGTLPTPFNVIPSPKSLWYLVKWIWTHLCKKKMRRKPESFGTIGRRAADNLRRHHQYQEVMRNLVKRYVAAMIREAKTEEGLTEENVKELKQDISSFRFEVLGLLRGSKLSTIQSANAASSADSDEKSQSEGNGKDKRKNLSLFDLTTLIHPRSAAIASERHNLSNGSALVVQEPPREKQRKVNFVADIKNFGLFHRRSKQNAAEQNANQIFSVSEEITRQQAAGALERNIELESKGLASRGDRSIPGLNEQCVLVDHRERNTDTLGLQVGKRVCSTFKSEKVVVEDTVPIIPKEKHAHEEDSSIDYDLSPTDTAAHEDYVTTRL
# Experiment: inhibitors of mouse TRPC4 channel, primary screen, Fluo4 calcium, HEK293 TRPC4beta/mu-opioid cells (AID 2247)
# Details: DAMGO-evoked Fluo4 calcium flux, at 10 µM; active compounds read low
# Method in brief: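 Assay system – HEK293 line stably carrying TRPC4beta and mu-opioid receptor · Doses – single dose · Detection – Fluo4 calcium-dye fluorescence, kinetic read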
row,SMILES,B-score
1,OCC#CC[N+]1(CC#Cc2ccccc2)CCCC1,inactive
2,CCOC(=O)C1(Cc2ccc(Cl)cc2)CCN(C(C)CCn2cccn2)CC1 (stereo not given),-6 (active)
3,N#CC1=C(N)Oc2c(c(=O)oc3ccccc23)C1c1ccccc1OC(=O)c1cccs1 (stereo not given),inactive
4,CCC(=NCc1ccco1)c1c(O)n(Cc2ccccc2)c(=O)[nH]c1=O,inactive
5,COc1ccc(CN2CCN(c3ccccc3F)CC2)c(OC)c1,inactive
6,COC(=O)C1=C(c2cc3ccccc3s2)C[C@@H]2CC[C@H]1N2C(=O)NCCO,-6 (active)
7,COc1ccc(C(=O)C2CN(C)CC2C(=O)c2ccc(OC)cc2)cc1 (stereo not given),inactive
8,O=c1[nH]c(CN2CC=C(c3ccccc3)CC2)nc2scc(-c3cccs3)c12,inactive
9,CN1CCC(OC(=O)c2cccc(F)c2)CC1,inactive
10,CCOc1cccc(=NC2CCCCC2)c2c(C)[nH]c(C)c12,inactive
11,CSc1ccc(C(=O)C2CCCN(Cc3ccn[nH]3)C2)cc1 (stereo not given),inactive
12,CN(C)CC1CCCCC1=O (stereo not given),inactive
13,CC(=O)N(C1=NCCCS1)c1ccccc1F,inactive
14,c1ccc(CCN2CCC3(CC2)OCCO3)cc1,inactive
15,COC(=O)C1=C(c2cc3ccccc3s2)C[C@@H]2CC[C@H]1N2C(=O)NC(C)C,inactive
16,Cc1ccc(C2CN(C)CC2C(=O)c2ccc(F)cc2)cc1 (stereo not given),-6 (active)
17,CNCC(O)c1cc(F)c(OCc2ccccc2)c(OCc2ccccc2)c1F (stereo not given),inactive
18,COC(=O)C1=C(c2cc3ccccc3s2)C[C@@H]2CC[C@H]1N2C(=O)NCc1cccc2ccccc12,inactive
19,COc1ccc(N=Cc2c(O)n(C)c(=O)[nH]c2=O)cc1,inactive
20,CCOC(=O)C1(CCc2ccccc2)CCN(Cc2ccco2)CC1,-8 (active)
